# Assay results taken from ChEMBL document CHEMBL1132192, “Design, synthesis, and evaluation of conformationally constrained tongs, new inhibitors of HIV-1 protease dimerization” (J Med Chem, 1999).
# Numbered stars: 1 amine (or outer) side, 2 acyl side, 3 side chain; on linkers, the order of the positions; unused ones are H or OH. Bridge positions count the residues as written; N and C are the ends. Square brackets hold non-standard residues; d marks the D form. Peptide text beside a SMILES is read from it. I, II: the chains in the order shown. * marks the point of attachment. ξ: configuration not given here. Naphthalene(2,7-(OC3H6CO)2) = O=C(CCCOc1ccc2ccc(OCCCC(=O)[*:2])cc2c1)[*:1]; X1 = COC(=O)CCCOc1ccc2ccc(OCCCC(=O)*)cc2c1; Thr(3ξ) = CC(O)[C@H](N)C(=O)O
# Tests used:
# [1] = target: T1, Human immunodeficiency virus type 1 protease (Human immunodeficiency virus 1, UniProt Q72874); experiment: Inhibition of plasmid pET9c-PR expressing HIV-1 protease (No inhibition)
# [2] = target: T1, Human immunodeficiency virus type 1 protease; experiment: The compound was tested for HIV-1 protease inhibitory activity against plasmid pET9c-PR expressing HIV-1 protease.
# [3] = target: Human immunodeficiency virus type 1 protease (Human immunodeficiency virus 1) (UniProt Q72874); experiment: The compound was tested for HIV-1 protease inhibitory activity against plasmid pET9c-PR expressing HIV-1 protease. activity is expressed as Kid value.
# Procedure, shortened: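 Dissociative (antidimer) inhibition was analysed by the Zhang kinetic method. Fluorogenic substrate was held at 5.2 μM ([S]0 ≪ Km, Km = 103 μM), with at least five HIV-1 protease (pET9c-PR) levels (2.37–11.8 nM) at several inhibitor concentrations. Runs were at pH 4.7 acetate buffer, 30 °C, fluorescence 340/490 nm. Kid was taken from regression fits of [E]0/√vi versus √vi.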
# [4] = target: Human immunodeficiency virus type 1 protease (Human immunodeficiency virus 1) (UniProt Q72874); experiment: The compound was tested for HIV-1 protease inhibitory activity against plasmid pET9c-PR expressing HIV-1 protease at 6.7 uM
# Procedure, shortened: (§1)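 Recombinant HIV-1 protease (expressed from pET9c-PR), 7.5 nM final, prediluted in buffer with 1 mg/mL BSA. Inhibitor was mixed with fluorogenic substrate (5.2 μM final) and the reaction started with enzyme. Fluorescence rise at 490 nm (excitation 340 nm) was followed for 5 min at 30 °C.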
# [5] = target: Human immunodeficiency virus type 1 protease (Human immunodeficiency virus 1) (UniProt Q72874); experiment: The compound was tested for HIV-1 protease inhibitory activity against plasmid pET9c-PR expressing HIV-1 protease at 4.5 uM; procedure, shortened: as §1
# [6] = target: Human immunodeficiency virus type 1 protease (Human immunodeficiency virus 1) (UniProt Q72874); experiment: The compound was tested for HIV-1 protease inhibitory activity against plasmid pET9c-PR expressing HIV-1 protease at 7 uM; procedure, shortened: as §1
SMILES,IC50 [1],IC50 [2] [µM],other results
"CC[C@H](C)[C@H](NC(=O)[C@H](CCC(N)=O)NC(=O)CCCOc1ccc2ccc(OCCCC(=O)N[C@@H](CCC(N)=O)C(=O)N[C@H](C(=O)N[C@H](C(=O)N[C@@H](CC(C)C)C(=O)OC)C(C)O)[C@@H](C)CC)cc2c1)C(=O)N[C@H](C(=O)N[C@@H](CC(C)C)C(=O)OC)C(C)O (stereo partly drawn) (I: QI[Thr(3ξ)]L-OMe / II: QI[Thr(3ξ)]L-OMe; linker I:N-II:N via Naphthalene(2,7-(OC3H6CO)2))",Not Active,,
COC(=O)CCCOc1ccc2ccc(OCCCC(=O)N[C@H](C(=O)N[C@@H](CC(C)C)C(=O)N[C@H](C(=O)N[C@H](C(=O)OC)C(C)C)C(C)C)C(C)O)cc2c1 (stereo not given in full) (X1-[Thr(3ξ)]LVV-OMe),,10,
COC(=O)[C@@H](NC(=O)[C@H](CC(C)C)NC(=O)[C@@H](NC(=O)CCCOc1ccc2ccc(OCCCC(=O)N[C@H](C(=O)N[C@@H](CC(C)C)C(=O)N[C@H](C(=O)OC)C(C)C)C(C)C)cc2c1)C(C)C)C(C)C,,2,Kid [3]: 0.56 µM
COC(=O)[C@@H](NC(=O)[C@H](CC(C)C)NC(=O)[C@@H](NC(=O)CCCOc1ccc2ccc(OCCCC(=O)N[C@H](C(=O)N[C@@H](CC(C)C)C(=O)N[C@H](C(=O)OC)C(C)C)C(C)O)cc2c1)C(C)O)C(C)C (stereo not given in full),Not Active,,
COC(=O)[C@@H](NC(=O)[C@H](CC(C)C)NC(=O)[C@@H](NC(=O)CCCOc1cccc(OCCCC(=O)N[C@H](C(=O)N[C@@H](CC(C)C)C(=O)N[C@H](C(=O)OC)C(C)C)C(C)O)n1)C(C)O)C(C)C (stereo not given in full),,,inhibition [4]: 30%
"COC(=O)[C@@H](NC(=O)[C@@H](NC(=O)[C@H](CC(C)C)NC(=O)[C@@H](NC(=O)CCCOc1ccc2ccc(OCCCC(=O)N[C@H](C(=O)N[C@@H](CC(C)C)C(=O)N[C@H](C(=O)N[C@H](C(=O)OC)C(C)C)C(C)C)[C@@H](C)O)cc2c1)[C@@H](C)O)C(C)C)C(C)C (I: TLVV-OMe / II: TLVV-OMe; linker I:N-II:N via Naphthalene(2,7-(OC3H6CO)2))",Not Active,,
COC(=O)CCCOc1ccc2ccc(OCCCC(=O)N[C@H](C(=O)N[C@@H](CC(C)C)C(=O)N[C@H](C(=O)OC)C(C)C)C(C)O)cc2c1 (stereo not given in full),,,inhibition [5]: 30%
COC(=O)[C@H](Cc1ccc(O)cc1)NC(=O)[C@H](CC(C)C)NC(=O)[C@@H](NC(=O)CCCOc1ccc2ccc(OCCCC(=O)N[C@H](C(=O)N[C@@H](CC(C)C)C(=O)N[C@@H](Cc3ccc(O)cc3)C(=O)OC)C(C)O)cc2c1)C(C)O (stereo not given in full),Not Active,,
CC[C@@H](C)[C@H](NC(=O)[C@H](CCC(N)=O)NC(=O)CCCOc1cccc(OCCCC(=O)N[C@@H](CCC(N)=O)C(=O)N[C@H](C(=O)OC)[C@H](C)CC)c1)C(=O)OC,Not Active,,
COC(=O)[C@H](CC(C)C)NC(=O)[C@H](CC(C)C)NC(=O)CNC(=O)CCCOc1cccc(OCCCC(=O)NCC(=O)N[C@@H](CC(C)C)C(=O)N[C@@H](CC(C)C)C(=O)OC)n1,,16,Kid [3]: 4.5 µM
COC(=O)[C@H](Cc1ccccc1)NC(=O)[C@H](CC(N)=O)NC(=O)[C@H](CC(C)C)NC(=O)[C@@H](NC(=O)CCCOc1cccc(OCCCC(=O)N[C@H](C(=O)N[C@@H](CC(C)C)C(=O)N[C@@H](CC(N)=O)C(=O)N[C@@H](Cc2ccccc2)C(=O)OC)C(C)O)n1)C(C)O (stereo not given in full),,10,
CC(C)C[C@H](NC(=O)[C@@H](NC(=O)CCCOc1cccc(OCCCC(=O)N[C@H](C(=O)N[C@@H](CC(C)C)C(=O)N[C@H](C(=O)O)C(C)C)C(C)O)c1)C(C)O)C(=O)N[C@H](C(=O)O)C(C)C (stereo not given in full),Not Active,,
COC(=O)[C@@H](NC(=O)[C@H](CC(C)C)NC(=O)[C@@H](NC(=O)CCCOc1cccc(OCCCC(=O)N[C@H](C(=O)N[C@@H](CC(C)C)C(=O)N[C@H](C(=O)OC)C(C)C)C(C)C)n1)C(C)C)C(C)C,,3,
COC(=O)[C@@H](NC(=O)[C@@H](NC(=O)CCCOc1cccc(OCCCC(=O)N[C@H](C(=O)N[C@H](C(=O)OC)C(C)C)C(C)O)n1)C(C)O)C(C)C (stereo not given in full),Not Active,,
CC[C@@H](C)[C@H](NC(=O)[C@H](CCC(N)=O)NC(=O)CCCOc1ccc2ccc(OCCCC(=O)N[C@@H](CCC(N)=O)C(=O)N[C@H](C(=O)OC)[C@H](C)CC)cc2c1)C(=O)OC,Not Active,,
CC(C)C[C@H](NC(=O)[C@@H](NC(=O)CCCOc1ccc2ccc(OCCCC(=O)N[C@H](C(=O)N[C@@H](CC(C)C)C(=O)N[C@H](C(=O)OCc3ccccc3)C(C)C)C(C)O)cc2c1)C(C)O)C(=O)N[C@H](C(=O)OCc1ccccc1)C(C)C (stereo not given in full),Not Active,,
CC[C@@H](C)[C@H](NC(=O)[C@@H](NC(=O)CCCOc1cccc(OCCCC(=O)N[C@H](C(=O)N[C@H](C(=O)N[C@H](C(=O)OC)C(C)C)[C@H](C)CC)C(C)O)n1)C(C)O)C(=O)N[C@H](C(=O)OC)C(C)C (stereo not given in full),,4.2,Kid [3]: 1.4 µM
CC[C@H](C)[C@H](NC(=O)[C@H](CCC(N)=O)NC(=O)CCCOc1ccc2ccc(OCCCC(=O)OC)cc2c1)C(=O)N[C@H](C(=O)N[C@@H](CC(C)C)C(=O)OC)C(C)O (stereo partly drawn) (X1-QI[Thr(3ξ)]L-OMe),Not Active,,
COC(=O)[C@@H](NC(=O)[C@H](CC(C)C)NC(=O)[C@@H](NC(=O)CCCOc1cccc(OCCCC(=O)N[C@H](C(=O)N[C@@H](CC(C)C)C(=O)N[C@H](C(=O)OC)C(C)C)C(C)C)c1)C(C)C)C(C)C,Not Active,,
CC(C)C[C@H](NC(=O)[C@@H](NC(=O)CCCOc1cccc(OCCCC(=O)N[C@H](C(=O)N[C@@H](CC(C)C)C(=O)N[C@H](C(=O)O)C(C)C)C(C)O)n1)C(C)O)C(=O)N[C@H](C(=O)O)C(C)C (stereo not given in full),,34,
CC(C)C[C@H](NC(=O)[C@@H](NC(=O)CCCOc1ccc2ccc(OCCCC(=O)N[C@H](C(=O)N[C@@H](CC(C)C)C(=O)N[C@H](C(=O)O)C(C)C)C(C)O)cc2c1)C(C)O)C(=O)N[C@H](C(=O)O)C(C)C (stereo not given in full),,10,
COC(=O)CCCOc1ccc2ccc(OCCCC(=O)N[C@H](C(=O)N[C@@H](CC(C)C)C(=O)N[C@H](C(=O)OC)C(C)C)C(C)C)cc2c1,Not Active,,
"COC(=O)[C@H](Cc1ccccc1)NC(=O)[C@H](CC(N)=O)NC(=O)[C@H](CC(C)C)NC(=O)[C@@H](NC(=O)CCCOc1ccc2ccc(OCCCC(=O)N[C@H](C(=O)N[C@@H](CC(C)C)C(=O)N[C@@H](CC(N)=O)C(=O)N[C@@H](Cc3ccccc3)C(=O)OC)C(C)O)cc2c1)C(C)O (stereo not given in full) (I: [Thr(3ξ)]LNF-OMe / II: [Thr(3ξ)]LNF-OMe; linker I:N-II:N via Naphthalene(2,7-(OC3H6CO)2))",,4.4,Kid [3]: 1 µM
COC(=O)CCCOc1ccc2ccc(OCCCC(=O)N[C@H](C(=O)N[C@@H](CC(C)C)C(=O)N[C@@H](Cc3ccc(O)cc3)C(=O)OC)C(C)O)cc2c1 (stereo not given in full),Not Active,,
COC(=O)CCCOc1ccc2ccc(OCCCC(=O)N[C@H](C(=O)N[C@@H](CC(C)C)C(=O)N[C@@H](CC(N)=O)C(=O)N[C@@H](Cc3ccccc3)C(=O)OC)C(C)O)cc2c1 (stereo not given in full) (X1-[Thr(3ξ)]LNF-OMe),,,inhibition [6]: 30%
CC[C@H](C)[C@H](NC(=O)[C@H](CCC(N)=O)NC(=O)CCCOc1cccc(OCCCC(=O)N[C@@H](CCC(N)=O)C(=O)N[C@H](C(=O)N[C@H](C(=O)N[C@@H](CC(C)C)C(=O)OC)C(C)O)[C@@H](C)CC)n1)C(=O)N[C@H](C(=O)N[C@@H](CC(C)C)C(=O)OC)C(C)O (stereo not given in full),Not Active,,
